Data published in ChEMBL document CHEMBL4130370, “Discovery of 5,6-diaryl-1,2,4-triazines hybrids as potential apoptosis inducers” (Eur J Med Chem, 2017).
Calls of active or inactive are those of the source. The calls are words filed in the database; no cut-off is given here.

Assays:
PC-3 = test: Antiproliferative activity against human PC3 cells after 48 hrs by MTT assay; format: functional, cell-based; details: PC-3, 48 h
How it was run: (§1)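 Cells exposed to compounds for 48 h, then read by MTT. IC50 is the concentration giving 50% inhibition of tumour cell proliferation, taken from dose-response curves. Values are means±SD of three independent experiments. 5-FU was the reference drug.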

ECa-109 cell line = test: Antiproliferative activity against human EC109 cells after 48 hrs by MTT assay; format: functional, cell-based; details: ECa-109, 48 h; how it was run: as §1
MGC-803 [1] = test: Antiproliferative activity against human MGC803 cells after 48 hrs by MTT assay; format: functional, cell-based; details: MGC-803, 48 h; how it was run: as §1
MGC-803 [2] = test: Induction of apoptosis in human MGC803 cells assessed as decrease in Bcl2 expression up to 10 uM after 48 hrs by Western blot analysis; format: functional, cell-based
MGC-803 [3] = test: Induction of morphological changes in human MGC803 cells assessed as formation of cell debris at 6 to 10 uM after 48 hrs by inverted microscopic analysis; format: functional, cell-based
How it was run: (§2)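 MGC-803 cells incubated at 0, 6, 8 or 10 µM for 48 h. Morphology then recorded under an inverted microscope at ×400.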

MGC-803 [4] = test: Induction of apoptosis in human MGC803 cells assessed as increase in cleaved PARP expression after 48 hrs by Western blot analysis; format: functional, cell-based
How it was run: (§3)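 MGC-803 cells treated at 0, 6, 8 or 10 µM for 48 h, then Western blotted. Band levels analysed statistically against control. Results representative of three independent experiments.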

MGC-803 [5] = test: Cell cycle arrest in human MGC803 cells assessed as accumulation at G1 phase at 8 uM after 48 hrs by propidium iodide-staining based flow cytometry (50.18%); format: functional
How it was run: (§4)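 MGC-803 cells treated at 0, 6 or 8 µM for 48 h. Cells then fixed, stained with propidium iodide and analysed by flow cytometry for cell-cycle phase distribution.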

MGC-803 [6] = test: Induction of apoptosis in human MGC803 cells assessed as chromatin condensation at 6 to 10 uM after 48 hrs by Hoechst 33258-staining based fluorescent microscopy; format: functional, cell-based
How it was run: (§5)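 MGC-803 cells incubated at the indicated concentrations for 48 h. Nuclei then stained (legend says DAPI; methods say Hoechst 33258) and viewed by fluorescence microscopy at ×400.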

MGC-803 [7] = test: Induction of apoptosis in human MGC803 cells assessed as necrotic cells at 10 uM after 48 hrs Annexin V-FITC/propidium iodide based flow cytometry (0.1%); format: functional
How it was run: (§6)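 MGC-803 cells treated at 0, 6, 8 or 10 µM for 48 h. Cells then double-stained with Annexin V-FITC and propidium iodide and analysed by biparametric flow cytometry.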

MGC-803 [8] = test: Induction of apoptosis in human MGC803 cells assessed as viable cells at 8 uM after 48 hrs Annexin V-FITC/propidium iodide based flow cytometry (96.5%); format: functional; details: MGC-803, 48 h, read-out: Activity; how it was run: as §6
MGC-803 [9] = test: Inhibition of colony formation in human MGC803 cells up to 8 uM after 7 days; format: functional, cell-based
How it was run: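 MGC-803 cells treated at various concentrations for about a week. Colonies then imaged and compared with untreated control.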

MGC-803 [10] = test: Induction of apoptosis in human MGC803 cells assessed as late apoptotic cells at 10 uM after 48 hrs Annexin V-FITC/propidium iodide based flow cytometry (1%); format: functional; how it was run: as §6
MGC-803 [11] = test: Induction of apoptosis in human MGC803 cells assessed as early apoptotic cells at 10 uM after 48 hrs Annexin V-FITC/propidium iodide based flow cytometry (2.3%); format: functional; how it was run: as §6
MGC-803 [12] = test: Induction of mitochondrial membrane potential loss in human MGC803 cells after 48 hrs by JC-1 staining based flow cytometry; format: functional, cell-based
How it was run: (§7)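 MGC-803 cells treated with vehicle or 6, 8 or 10 µM for 48 h. Mitochondrial membrane potential measured by JC-1 dye retention on flow cytometry.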

MGC-803 [13] = test: Induction of apoptosis in human MGC803 cells assessed as early apoptotic cells at 8 uM after 48 hrs Annexin V-FITC/propidium iodide based flow cytometry (2.3%); format: functional; how it was run: as §6
MGC-803 [14] = test: Induction of apoptosis in human MGC803 cells assessed as increase in cleaved caspase-3 expression after 48 hrs by Western blot analysis; format: functional, cell-based; how it was run: as §3
MGC-803 [15] = test: Induction of apoptosis in human MGC803 cells assessed as necrotic cells at 8 uM after 48 hrs Annexin V-FITC/propidium iodide based flow cytometry (0.1%); format: functional; how it was run: as §6
MGC-803 [16] = test: Cell cycle arrest in human MGC803 cells assessed as accumulation at G2/M phase at 8 uM after 48 hrs by propidium iodide-staining based flow cytometry (19.75%); format: functional; how it was run: as §4
MGC-803 [17] = test: Induction of apoptosis in human MGC803 cells assessed as decrease in Bcl-xl expression up to 10 uM after 48 hrs by Western blot analysis; format: functional, cell-based
MGC-803 [18] = test: Induction of morphological changes in human MGC803 cells assessed as rounding up of cells at 6 to 10 uM after 48 hrs by inverted microscopic analysis; format: functional, cell-based; how it was run: as §2
MGC-803 [19] = test: Cell cycle arrest in human MGC803 cells assessed as accumulation at S phase at 8 uM after 48 hrs by propidium iodide-staining based flow cytometry (25.56%); format: functional; how it was run: as §4
MGC-803 [20] = test: Induction of apoptosis in human MGC803 cells assessed as increase in DR4 expression after 48 hrs by Western blot analysis; format: functional, cell-based; how it was run: as §3
MGC-803 [21] = test: Cell cycle arrest in human MGC803 cells assessed as accumulation at G2/M phase at 6 uM after 48 hrs by propidium iodide-staining based flow cytometry (19.75%); format: functional; how it was run: as §4
MGC-803 [22] = test: Cell cycle arrest in human MGC803 cells assessed as accumulation at G2/M phase after 48 hrs by propidium iodide-staining based flow cytometry; format: functional; how it was run: as §4
MGC-803 [23] = test: Induction of apoptosis in human MGC803 cells assessed as nuclear fragmentation at 6 to 10 uM after 48 hrs by Hoechst 33258-staining based fluorescent microscopy; format: functional, cell-based; how it was run: as §5
MGC-803 [24] = test: Induction of apoptosis in human MGC803 cells assessed as viable cells at 6 uM after 48 hrs Annexin V-FITC/propidium iodide based flow cytometry (96.5%); format: functional; details: MGC-803, 48 h, read-out: Activity; how it was run: as §6
MGC-803 [25] = test: Induction of mitochondrial membrane potential loss in human MGC803 cells assessed as collapse of the mitochondrial membrane potential at 8 uM after 48 hrs by JC-1 staining based flow cytometry (reference value: 4.1%); format: functional; how it was run: as §7
MGC-803 [26] = test: Cell cycle arrest in human MGC803 cells assessed as accumulation at G1 phase at 6 uM after 48 hrs by propidium iodide-staining based flow cytometry (50.18%); format: functional; how it was run: as §4
MGC-803 [27] = test: Induction of apoptosis in human MGC803 cells assessed as late apoptotic cells at 6 uM after 48 hrs Annexin V-FITC/propidium iodide based flow cytometry (1%); format: functional; how it was run: as §6
MGC-803 [28] = test: Induction of apoptosis in human MGC803 cells assessed as increase in Bax expression after 48 hrs by Western blot analysis; format: functional, cell-based; how it was run: as §3
MGC-803 [29] = test: Induction of apoptosis in human MGC803 cells assessed as necrotic cells at 6 uM after 48 hrs Annexin V-FITC/propidium iodide based flow cytometry (0.1%); format: functional; how it was run: as §6
MGC-803 [30] = test: Induction of mitochondrial membrane potential loss in human MGC803 cells assessed as collapse of the mitochondrial membrane potential at 10 uM after 48 hrs by JC-1 staining based flow cytometry (reference value: 4.1%); format: functional; how it was run: as §7
MGC-803 [31] = test: Cell cycle arrest in human MGC803 cells assessed as accumulation at S phase at 6 uM after 48 hrs by propidium iodide-staining based flow cytometry (25.56%); format: functional; how it was run: as §4
MGC-803 [32] = test: Induction of apoptosis in human MGC803 cells assessed as nuclear condensation at 6 to 10 uM after 48 hrs by Hoechst 33258-staining based fluorescent microscopy; format: functional, cell-based; how it was run: as §5
MGC-803 [33] = test: Induction of apoptosis in human MGC803 cells assessed as viable cells at 10 uM after 48 hrs Annexin V-FITC/propidium iodide based flow cytometry (96.5%); format: functional; details: MGC-803, 48 h, read-out: Activity; how it was run: as §6
MGC-803 [34] = test: Induction of apoptosis in human MGC803 cells assessed as early apoptotic cells at 6 uM after 48 hrs Annexin V-FITC/propidium iodide based flow cytometry (2.3%); format: functional; how it was run: as §6
MGC-803 [35] = test: Induction of apoptosis in human MGC803 cells after 48 hrs Annexin V-FITC/propidium iodide based flow cytometry; format: functional, cell-based; how it was run: as §6
MGC-803 [36] = test: Induction of mitochondrial membrane potential loss in human MGC803 cells assessed as collapse of the mitochondrial membrane potential at 6 uM after 48 hrs by JC-1 staining based flow cytometry (reference value: 4.1%); format: functional; how it was run: as §7
MGC-803 [37] = test: Induction of apoptosis in human MGC803 cells assessed as late apoptotic cells at 8 uM after 48 hrs Annexin V-FITC/propidium iodide based flow cytometry (1%); format: functional; how it was run: as §6
MGC-803 [38] = test: Induction of apoptosis in human MGC803 cells assessed as increase in cleaved caspase-9 expression after 48 hrs by Western blot analysis; format: functional, cell-based; how it was run: as §3
GES1 = test: Cytotoxicity against human GES-1 cells after 48 hrs by MTT assay; format: cell-based; details: GES1, 48 h

Cc1ccc(Cn2cc(CSc3nnc(-c4ccccc4)c(-c4ccccc4)n3)nn2)cc1
IC50 (PC-3): 22.6 µM
IC50 (ECa-109 cell line): 12.4 µM
IC50 (MGC-803 [1]): 34.8 µM

COc1ccc(-c2coc3cc(OCCCn4cc(CSc5nnc(-c6ccccc6)c(-c6ccccc6)n5)nn4)ccc3c2=O)cc1
IC50 (PC-3): 10.2 µM
IC50 (ECa-109 cell line): > 100 µM
IC50 (MGC-803 [1]): > 100 µM

Fc1ccc(Cn2cc(CSc3nnc(-c4ccccc4)c(-c4ccccc4)n3)nn2)cc1
Activity (MGC-803 [2]): Active
Activity (MGC-803 [3]): Active
Activity (MGC-803 [4]): Dose-dependent effect
Activity (MGC-803 [5]): 30.03%
Activity (MGC-803 [6]): Active
Activity (MGC-803 [7]): 0.1%
viability at 8 µM (MGC-803 [8]): 75.9%
IC50 (PC-3): 10.6 µM
inhibition (MGC-803 [9]): Dose-dependent effect
Activity (MGC-803 [10]): 27.3%
IC50 (ECa-109 cell line): 19.1 µM
Activity (MGC-803 [11]): 27.5%
Activity (MGC-803 [12]): Dose-dependent effect
Activity (MGC-803 [13]): 16.9%
Activity (MGC-803 [14]): Dose-dependent effect
Activity (MGC-803 [15]): 0.2%
Activity (MGC-803 [16]): 34.39%
Activity (MGC-803 [17]): Active
Activity (MGC-803 [18]): Active
Activity (MGC-803 [19]): 25.87%
Activity (MGC-803 [20]): Dose-dependent effect
Activity (MGC-803 [21]): 26.75%
Activity (MGC-803 [22]): Dose-dependent effect
Activity (MGC-803 [23]): Active
viability at 6 µM (MGC-803 [24]): 88.7%
Activity (MGC-803 [25]): 17%
Activity (MGC-803 [26]): 41.49%
Activity (MGC-803 [27]): 2.9%
Activity (MGC-803 [28]): Dose-dependent effect
Activity (MGC-803 [29]): 0.2%
Activity (MGC-803 [30]): 42.9%
Activity (MGC-803 [31]): 25.11%
IC50 (MGC-803 [1]): 7.59 µM
Activity (MGC-803 [32]): Active
viability at 10 µM (MGC-803 [33]): 45.1%
Activity (MGC-803 [34]): 8.2%
Activity (MGC-803 [35]): Dose-dependent effect
Activity (MGC-803 [36]): 5.2%
Activity (MGC-803 [37]): 7%
Activity (MGC-803 [38]): Dose-dependent effect
IC50 (GES1): 31.7 µM

O=c1ccc2ccc(OCCCn3cc(CSc4nnc(-c5ccccc5)c(-c5ccccc5)n4)nn3)cc2o1
IC50 (PC-3): 92.3 µM
IC50 (ECa-109 cell line): > 100 µM
IC50 (MGC-803 [1]): > 100 µM

COc1ccc(C(=O)/C=C/c2ccc(-n3cc(CSc4nnc(-c5ccccc5)c(-c5ccccc5)n4)nn3)cc2)cc1
IC50 (PC-3): > 100 µM
IC50 (ECa-109 cell line): > 100 µM
IC50 (MGC-803 [1]): 36.7 µM

CC(=O)CSc1nnc(-c2ccccc2)c(-c2ccccc2)n1
IC50 (PC-3): > 100 µM
IC50 (ECa-109 cell line): > 100 µM
IC50 (MGC-803 [1]): > 100 µM

O=c1cc(OCCCn2cc(CSc3nnc(-c4ccccc4)c(-c4ccccc4)n3)nn2)c2ccccc2o1
IC50 (PC-3): 57.8 µM
IC50 (ECa-109 cell line): > 100 µM
IC50 (MGC-803 [1]): > 100 µM

Clc1ccc(Cn2cc(CSc3nnc(-c4ccccc4)c(-c4ccccc4)n3)nn2)cc1
IC50 (PC-3): 14.7 µM
IC50 (ECa-109 cell line): 24.2 µM
IC50 (MGC-803 [1]): 13.2 µM

O=C(O)CCSc1nnc(-c2ccccc2)c(-c2ccccc2)n1
IC50 (PC-3): > 100 µM
IC50 (ECa-109 cell line): > 100 µM
IC50 (MGC-803 [1]): > 100 µM
